Calls of active or inactive are those of the source.
Tests used:
Staphylococcus aureus [1] = experiment: Antibacterial activity against Staphylococcus aureus ATCC 29213 assessed as bactericidal at 8 times MIC in 24 hrs by time kill study; assay type: functional, organism-based
Procedure, shortened: (§1)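 Time-kill assay following earlier published methods. Each agent tested at 2×, 4× and 8× its MIC for the strain. Viable colony counts taken at 0, 2, 4, 8 and 24 h. Bactericidal activity defined as a ≥3 log10 CFU/ml drop from the starting inoculum within 24 h.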

[2] = tested on: Staphylococcus epidermidis; experiment: Antibacterial activity against Staphylococcus epidermidis 2777A assessed as bacteriostatic by time kill study
Streptococcus mitis [3] = experiment: Antibacterial activity against Streptococcus mitis 112-1885A assessed as bactericidal at 4 times MIC in 24 hrs by time kill study; assay type: functional, organism-based; procedure, shortened: as §1
Streptococcus mitis [4] = experiment: Antibacterial activity against Streptococcus mitis 112-1885A assessed as bactericidal at 2 times MIC in 24 hrs by time kill study; assay type: functional, organism-based; procedure, shortened: as §1
Streptococcus mitis [5] = experiment: Antibacterial activity against Streptococcus mitis 112-1885A assessed as bactericidal at 8 times MIC in 24 hrs by time kill study; assay type: functional, organism-based; procedure, shortened: as §1
Streptococcus pneumoniae [6] = experiment: Antibacterial activity against Streptococcus pneumoniae ATCC 49619 assessed as bactericidal at 4 times MIC in 24 hrs by time kill study; assay type: functional, organism-based; procedure, shortened: as §1
Streptococcus pneumoniae [7] = experiment: Antibacterial activity against Streptococcus pneumoniae ATCC 49619 assessed as bactericidal at 2 times MIC in 24 hrs by time kill study; assay type: functional, organism-based; procedure, shortened: as §1
Streptococcus pyogenes [8] = experiment: Antibacterial activity against Streptococcus pyogenes 117-1612A assessed as bactericidal at 8 times MIC in 24 hrs by time kill study; assay type: functional, organism-based; procedure, shortened: as §1
Streptococcus pneumoniae [9] = experiment: Antibacterial activity against Streptococcus pneumoniae ATCC 49619 assessed as bactericidal at 8 times MIC in 24 hrs by time kill study; assay type: functional, organism-based; procedure, shortened: as §1
Enterococcus faecium [10] = experiment: Antimicrobial activity against Enterococcus faecium 086-15387A after passaging with CEM-101 by broth microdilution method; assay type: functional
Procedure, shortened: (§2)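 Multistep resistance selection by CLSI reference broth microdilution. The full content of the last well showing growth was resuspended in broth to a 0.5 McFarland standard, and 5 × 10^5 CFU/ml was used for the next MIC panel, repeated over 7 passage days. Reversion was checked by three consecutive drug-free agar passages, followed by a final broth microdilution MIC. A ≥8-fold MIC change from initial counted as significant resistance.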

Enterococcus faecalis [11] = experiment: Antimicrobial activity against Enterococcus faecalis ATCC 29212 after passaging with CEM-101 by broth microdilution method; assay type: functional; procedure, shortened: as §2
Staphylococcus aureus [12] = experiment: Antibacterial activity against Staphylococcus aureus ATCC 29213 assessed as bactericidal at 4 times MIC in 24 hrs by time kill study; assay type: functional, organism-based; procedure, shortened: as §1
Enterococcus faecalis [13] = experiment: Antibacterial activity against Enterococcus faecalis ATCC 29212 assessed as bacteriostatic by time kill study; assay type: functional, organism-based; procedure, shortened: as §1
Staphylococcus aureus [14] = experiment: Antimicrobial activity against Staphylococcus aureus ATCC 29213 after passaging with CEM-101 by broth microdilution method; assay type: functional; procedure, shortened: as §2
Streptococcus mitis [15] = experiment: Antimicrobial activity against Streptococcus mitis 112-1885A after passaging with CEM-101 by broth microdilution method; assay type: functional; procedure, shortened: as §2
Streptococcus pyogenes [16] = experiment: Antibacterial activity against Streptococcus pyogenes assessed as log cell killing at 8 times MIC in 24 hrs by time kill study; assay type: functional; procedure, shortened: as §1
Staphylococcus aureus [17] = experiment: Antibacterial activity against Staphylococcus aureus ATCC 29213 assessed as log cell killing at 8 times MIC in 24 hrs by time kill study; assay type: functional; procedure, shortened: as §1
[18] = tested on: Staphylococcus epidermidis; experiment: Antibacterial activity against Staphylococcus epidermidis 2777A assessed as bactericidal at 2 times MIC in 24 hrs by time kill study
Moraxella catarrhalis = experiment: Antimicrobial activity against Moraxella catarrhalis 117-10142A after passaging with CEM-101 by broth microdilution method; assay type: functional; procedure, shortened: as §2
Streptococcus pyogenes [19] = experiment: Antibacterial activity against Streptococcus pyogenes 088-11708A assessed as bactericidal at 4 times MIC in 24 hrs by time kill study; assay type: functional, organism-based; procedure, shortened: as §1
Streptococcus pneumoniae [20] = experiment: Antibacterial activity against Streptococcus pneumoniae 241B assessed as bacteriostatic by time kill study; assay type: functional, organism-based; procedure, shortened: as §1
Staphylococcus aureus [21] = experiment: Antimicrobial activity against Staphylococcus aureus 117-453D after passaging with CEM-101 by broth microdilution method; assay type: functional; procedure, shortened: as §2
[22] = tested on: Staphylococcus epidermidis; experiment: Antibacterial activity against Staphylococcus epidermidis 2777A assessed as bactericidal at 4 times MIC in 24 hrs by time kill study
Staphylococcus aureus [23] = experiment: Antimicrobial activity against Staphylococcus aureus 004-573D after passaging with CEM-101 by broth microdilution method; assay type: functional; procedure, shortened: as §2
[24] = tested on: Staphylococcus epidermidis; experiment: Antibacterial activity against Staphylococcus epidermidis assessed as log cell killing at 8 times MIC in 24 hrs by time kill study; assay type: functional; procedure, shortened: as §1
Haemophilus influenzae = experiment: Antimicrobial activity against Haemophilus influenzae ATCC 49247 after passaging with CEM-101 by broth microdilution method; assay type: functional; procedure, shortened: as §2
Staphylococcus aureus [25] = experiment: Antimicrobial activity against Staphylococcus aureus NRS384 after passaging with CEM-101 by broth microdilution method; assay type: functional; procedure, shortened: as §2
Staphylococcus aureus [26] = experiment: Antibacterial activity against Staphylococcus aureus ATCC 29213 assessed as bactericidal at 2 times MIC in 24 hrs by time kill study; assay type: functional, organism-based; procedure, shortened: as §1
Streptococcus pyogenes [27] = experiment: Antibacterial activity against Streptococcus pyogenes 088-11708A assessed as bactericidal at 2 times MIC in 24 hrs by time kill study; assay type: functional, organism-based; procedure, shortened: as §1
[28] = tested on: Staphylococcus epidermidis; experiment: Antimicrobial activity against Staphylococcus epidermidis 095-2777A by broth microdilution method
[29] = tested on: Staphylococcus epidermidis; experiment: Antibacterial activity against Staphylococcus epidermidis 2777A assessed as bactericidal at 8 times MIC in 24 hrs by time kill study
Staphylococcus aureus [30] = experiment: Antimicrobial activity against Staphylococcus aureus 117-472D after passaging with CEM-101 by broth microdilution method; assay type: functional; procedure, shortened: as §2
Streptococcus pyogenes [31] = experiment: Antimicrobial activity against Streptococcus pyogenes 088-11708A after passaging with CEM-101 by broth microdilution method; assay type: functional; procedure, shortened: as §2
Streptococcus pneumoniae [32] = experiment: Antimicrobial activity against Streptococcus pneumoniae ATCC 49619 after passaging with CEM-101 by broth microdilution method; assay type: functional; procedure, shortened: as §2
Streptococcus pneumoniae [33] = experiment: Antimicrobial activity against Streptococcus pneumoniae 075-241B after passaging with CEM-101 by broth microdilution method; assay type: functional; procedure, shortened: as §2
Enterococcus faecalis [34] = experiment: Antimicrobial activity against Enterococcus faecalis 061-6556A after passaging with CEM-101 by broth microdilution method; assay type: functional; procedure, shortened: as §2
Streptococcus pneumoniae [35] = experiment: Antimicrobial activity against Streptococcus pneumoniae 063-1085A after passaging with CEM-101 by broth microdilution method; assay type: functional; procedure, shortened: as §2
Streptococcus mitis [36] = experiment: Antimicrobial activity against Streptococcus mitis 051-4933A after passaging with CEM-101 by broth microdilution method; assay type: functional; procedure, shortened: as §2
Streptococcus pyogenes [37] = experiment: Antibacterial activity against Streptococcus pyogenes 088-11708A assessed as bactericidal at 8 times MIC in 24 hrs by time kill study; assay type: functional, organism-based; procedure, shortened: as §1
Enterococcus faecium [38] = experiment: Antimicrobial activity against Enterococcus faecium 067- after passaging with CEM-101 by broth microdilution method; assay type: functional; procedure, shortened: as §2
Enterococcus faecalis [39] = experiment: Antimicrobial activity against Enterococcus faecalis 067-6633A after passaging with CEM-101 by broth microdilution method; assay type: functional; procedure, shortened: as §2
Streptococcus pneumoniae [40] = experiment: Antibacterial activity against Streptococcus pneumoniae ATCC 49619 assessed as log cell killing at 8 times MIC in 24 hrs by time kill study; assay type: functional; procedure, shortened: as §1
[41] = tested on: Staphylococcus haemolyticus; experiment: Antimicrobial activity against Staphylococcus haemolyticus 064-4090A after passaging with CEM-101 by broth microdilution method; assay type: functional; procedure, shortened: as §2
Staphylococcus aureus [42] = experiment: Antimicrobial activity against Staphylococcus aureus 024-11490A after passaging with CEM-101 by broth microdilution method; assay type: functional; procedure, shortened: as §2
Streptococcus pneumoniae [43] = experiment: Antimicrobial activity against Streptococcus pneumoniae 127-2273B after passaging with CEM-101 by broth microdilution method; assay type: functional; procedure, shortened: as §2
Streptococcus pyogenes [44] = experiment: Antimicrobial activity against Streptococcus pyogenes 117-1612A after passaging with CEM-101 by broth microdilution method; assay type: functional; procedure, shortened: as §2

CC[C@H]1OC(=O)[C@H](C)C(=O)[C@H](C)[C@@H](O[C@@H]2O[C@H](C)C[C@H](N(C)C)[C@H]2O)[C@](C)(OC)C[C@@H](C)C(=O)[C@H](C)[C@H]2N(CCCCn3cnc(-c4cccnc4)c3)C(=O)O[C@]12C
active: Activity (Staphylococcus aureus [1]) | Activity [2] | Activity (Streptococcus mitis [3]) | Activity (Streptococcus mitis [4]) | Activity (Streptococcus mitis [5])

CC[C@H]1OC(=O)[C@H](C)[C@@H](O[C@H]2C[C@@](C)(OC)[C@@H](O)[C@H](C)O2)[C@H](C)[C@@H](O[C@@H]2O[C@H](C)C[C@H](N(C)C)[C@H]2O)[C@](C)(O)C[C@@H](C)C(=O)[C@H](C)[C@@H](O)[C@]1(C)O
active: Activity (Staphylococcus aureus [1]) | Activity (Streptococcus pneumoniae [6]) | Activity (Streptococcus pneumoniae [7]) | Activity (Streptococcus pyogenes [8]) | Activity (Streptococcus pneumoniae [9])

CC[C@H]1OC(=O)[C@H](C)[C@@H](O[C@H]2C[C@@](C)(OC)[C@@H](O)[C@H](C)O2)[C@H](C)[C@@H](O[C@@H]2O[C@H](C)C[C@H](N(C)C)[C@H]2O)[C@](C)(OC)C[C@@H](C)C(=O)[C@H](C)[C@@H](O)[C@]1(C)O [CLARITHROMYCIN]
Active: Activity (Staphylococcus aureus [1])

CC[C@H]1OC(=O)[C@@](C)(F)C(=O)[C@H](C)[C@@H](O[C@@H]2O[C@H](C)C[C@H](N(C)C)[C@H]2O)[C@](C)(OC)C[C@@H](C)C(=O)[C@H](C)[C@H]2N(CCCCn3cc(-c4cccc(N)c4)nn3)C(=O)O[C@]12C [SOLITHROMYCIN]
0.03 µg/mL: MIC (Enterococcus faecalis [11])
≤ 0.008 µg/mL: MIC (Streptococcus mitis [15])
2 µg/mL: MIC (Haemophilus influenzae) | MIC (Enterococcus faecalis [39])
0.06 µg/mL: MIC (Staphylococcus aureus [14]) | MIC (Streptococcus pyogenes [31]) | MIC (Enterococcus faecalis [34]) | MIC (Enterococcus faecium [38]) | MIC (Streptococcus pneumoniae [43])
0.015 µg/mL: MIC (Streptococcus pneumoniae [33]) | MIC (Streptococcus pneumoniae [35]) | MIC (Streptococcus pyogenes [44])
1 µg/mL: MIC (Enterococcus faecium [10])
0.008 µg/mL: MIC (Streptococcus pneumoniae [32])
0.12 µg/mL: MIC (Moraxella catarrhalis) | MIC (Staphylococcus aureus [21]) | MIC (Staphylococcus aureus [23]) | MIC (Staphylococcus aureus [25]) | MIC [28] | MIC (Staphylococcus aureus [30]) | MIC (Streptococcus mitis [36]) | MIC [41] | MIC (Staphylococcus aureus [42])
active: Activity (Staphylococcus aureus [12]) | Activity (Enterococcus faecalis [13]) | Activity (Staphylococcus aureus [1]) | Activity [18] | Activity (Streptococcus pyogenes [19]) | Activity (Streptococcus pneumoniae [20]) | Activity [22] | Activity (Staphylococcus aureus [26]) | Activity (Streptococcus pyogenes [27]) | Activity [29] | Activity (Streptococcus pyogenes [37])
>=3 log10CFU/ml: Activity (Streptococcus pyogenes [16]) | Activity (Staphylococcus aureus [17]) | Activity [24] | Activity (Streptococcus pneumoniae [40])
